Assay results gathered from unrelated publications.
Each line is one published result; the experiments were not run side by side.
Target: Serine/threonine-protein kinase BRSK1 (BRSK1, Homo sapiens, UniProt Q8TDC3)
Residues used in one study (Q8TDC3 1-778): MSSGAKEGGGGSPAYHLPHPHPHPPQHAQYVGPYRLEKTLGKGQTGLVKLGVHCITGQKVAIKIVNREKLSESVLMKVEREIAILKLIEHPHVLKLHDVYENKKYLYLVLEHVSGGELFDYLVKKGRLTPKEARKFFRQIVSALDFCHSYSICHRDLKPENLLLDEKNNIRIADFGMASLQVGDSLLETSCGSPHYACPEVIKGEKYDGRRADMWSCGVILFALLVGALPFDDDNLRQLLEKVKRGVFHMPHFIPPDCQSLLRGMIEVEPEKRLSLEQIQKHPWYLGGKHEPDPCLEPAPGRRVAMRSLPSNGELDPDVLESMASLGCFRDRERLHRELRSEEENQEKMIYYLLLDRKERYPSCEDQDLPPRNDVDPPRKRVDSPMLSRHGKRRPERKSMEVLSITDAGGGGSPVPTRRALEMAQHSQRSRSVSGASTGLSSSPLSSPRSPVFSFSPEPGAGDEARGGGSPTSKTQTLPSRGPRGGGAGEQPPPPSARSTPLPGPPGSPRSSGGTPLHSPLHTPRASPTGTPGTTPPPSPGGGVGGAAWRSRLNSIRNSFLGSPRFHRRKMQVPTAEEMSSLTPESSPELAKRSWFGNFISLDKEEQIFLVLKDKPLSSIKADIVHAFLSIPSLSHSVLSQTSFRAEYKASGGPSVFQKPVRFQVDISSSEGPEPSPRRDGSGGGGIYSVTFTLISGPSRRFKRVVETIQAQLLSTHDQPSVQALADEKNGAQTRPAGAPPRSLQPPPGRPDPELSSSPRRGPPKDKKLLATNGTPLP

SMILES	assay	setting	quantity	result
Cc1ccc(NC(=O)c2ccnc(C(F)(F)F)c2)cc1-c1cc(OCCO)nc(N2CCOCC2)c1	binding	1 µM	remaining binding	93%
C=CC(=O)N1CCC([C@@H]2CCNc3c(C(N)=O)c(-c4ccc(Oc5ccccc5)cc4)nn32)CC1	enzyme activity, inhibitor	1 µM	inhibition	0%
CCCCC(=O)Nc1ccc(-c2ccc3ncn(CCC)c(=O)c3c2)cn1	binding, competition with immobilised ligand	0.5 µM	remaining binding	100%
CO[C@@H]1[C@H](N(C)C(=O)c2ccccc2)C[C@H]2O[C@]1(C)n1c3ccccc3c3c4c(c5c6ccccc6n2c5c31)C(=O)NC4	enzyme activity, inhibitor	1 µM	inhibition	48%
C#Cc1cc(-c2cc(Nc3nc(N[C@@H](C)c4ccc(F)cn4)ncc3Cl)n[nH]2)ccc1C=O	enzyme activity, inhibitor	0.2 µM	inhibition	10.3%
C1=C/COCc2cc(ccc2OCCN2CCCC2)Nc2nccc(n2)-c2cccc(c2)COC/1	binding	0.1 µM	remaining binding	99%
COc1ccc2[nH]c3c4[nH]c5ccc(OC)cc5c4c4c(c3c2c1)C(=O)NC4=O	binding	1 µM	remaining binding	10%
COc1ccc2oc(-c3ccc4nc(N)oc4c3)c/c(=N\c3ccccc3NC(=O)CCN)c2c1	binding	1 µM	remaining binding	103%
